{"source": "ChEMBL document CHEMBL4706620", "about": "“Design, synthesis, biological activity evaluation of 3-(4-phenyl-1H-imidazol-2-yl)-1H-pyrazole derivatives as potent JAK 2/3 and aurora A/B kinases multi-targeted inhibitors” (Eur J Med Chem, 2021)", "key": {"[1]": {"target": "Tyrosine-protein kinase JAK2 (Homo sapiens, UniProt O60674)", "sequence (O60674 whole entry)": "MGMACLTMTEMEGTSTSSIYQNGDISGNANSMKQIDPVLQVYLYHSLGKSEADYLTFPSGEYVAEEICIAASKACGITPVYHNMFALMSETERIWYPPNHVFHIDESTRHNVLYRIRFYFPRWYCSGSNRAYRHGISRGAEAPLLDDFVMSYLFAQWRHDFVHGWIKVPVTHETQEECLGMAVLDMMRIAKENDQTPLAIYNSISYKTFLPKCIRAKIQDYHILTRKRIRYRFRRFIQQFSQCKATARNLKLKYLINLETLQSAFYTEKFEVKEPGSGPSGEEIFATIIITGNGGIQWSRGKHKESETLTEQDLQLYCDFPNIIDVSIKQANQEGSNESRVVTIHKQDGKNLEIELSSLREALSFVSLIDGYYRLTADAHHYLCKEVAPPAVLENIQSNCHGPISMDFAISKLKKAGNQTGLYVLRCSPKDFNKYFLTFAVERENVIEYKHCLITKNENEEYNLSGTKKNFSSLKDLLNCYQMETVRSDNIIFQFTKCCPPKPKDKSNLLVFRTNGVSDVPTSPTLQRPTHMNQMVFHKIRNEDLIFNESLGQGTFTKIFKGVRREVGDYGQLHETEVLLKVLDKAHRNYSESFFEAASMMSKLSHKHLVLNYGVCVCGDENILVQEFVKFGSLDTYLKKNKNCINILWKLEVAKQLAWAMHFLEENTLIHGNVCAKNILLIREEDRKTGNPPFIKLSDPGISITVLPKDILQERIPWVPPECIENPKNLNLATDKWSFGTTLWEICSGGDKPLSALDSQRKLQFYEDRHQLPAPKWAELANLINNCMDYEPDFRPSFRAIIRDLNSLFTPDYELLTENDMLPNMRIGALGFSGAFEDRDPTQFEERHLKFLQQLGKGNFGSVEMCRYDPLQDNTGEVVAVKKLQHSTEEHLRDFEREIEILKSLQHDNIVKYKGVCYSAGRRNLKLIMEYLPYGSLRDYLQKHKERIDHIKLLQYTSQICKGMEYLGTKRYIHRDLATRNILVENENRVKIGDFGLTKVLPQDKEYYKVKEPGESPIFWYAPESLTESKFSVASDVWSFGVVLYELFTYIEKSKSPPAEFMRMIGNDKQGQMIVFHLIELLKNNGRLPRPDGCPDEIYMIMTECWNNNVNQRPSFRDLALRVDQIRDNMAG", "experiment": "Inhibition of JAK2 (unknown origin) incubated for 40 mins in presence of ATP by Kinase-glo luminescence assay"}, "[2]": {"target": "T1, Tyrosine-protein kinase JAK3 (Homo sapiens, UniProt P52333)", "T1 sequence (P52333 whole entry)": "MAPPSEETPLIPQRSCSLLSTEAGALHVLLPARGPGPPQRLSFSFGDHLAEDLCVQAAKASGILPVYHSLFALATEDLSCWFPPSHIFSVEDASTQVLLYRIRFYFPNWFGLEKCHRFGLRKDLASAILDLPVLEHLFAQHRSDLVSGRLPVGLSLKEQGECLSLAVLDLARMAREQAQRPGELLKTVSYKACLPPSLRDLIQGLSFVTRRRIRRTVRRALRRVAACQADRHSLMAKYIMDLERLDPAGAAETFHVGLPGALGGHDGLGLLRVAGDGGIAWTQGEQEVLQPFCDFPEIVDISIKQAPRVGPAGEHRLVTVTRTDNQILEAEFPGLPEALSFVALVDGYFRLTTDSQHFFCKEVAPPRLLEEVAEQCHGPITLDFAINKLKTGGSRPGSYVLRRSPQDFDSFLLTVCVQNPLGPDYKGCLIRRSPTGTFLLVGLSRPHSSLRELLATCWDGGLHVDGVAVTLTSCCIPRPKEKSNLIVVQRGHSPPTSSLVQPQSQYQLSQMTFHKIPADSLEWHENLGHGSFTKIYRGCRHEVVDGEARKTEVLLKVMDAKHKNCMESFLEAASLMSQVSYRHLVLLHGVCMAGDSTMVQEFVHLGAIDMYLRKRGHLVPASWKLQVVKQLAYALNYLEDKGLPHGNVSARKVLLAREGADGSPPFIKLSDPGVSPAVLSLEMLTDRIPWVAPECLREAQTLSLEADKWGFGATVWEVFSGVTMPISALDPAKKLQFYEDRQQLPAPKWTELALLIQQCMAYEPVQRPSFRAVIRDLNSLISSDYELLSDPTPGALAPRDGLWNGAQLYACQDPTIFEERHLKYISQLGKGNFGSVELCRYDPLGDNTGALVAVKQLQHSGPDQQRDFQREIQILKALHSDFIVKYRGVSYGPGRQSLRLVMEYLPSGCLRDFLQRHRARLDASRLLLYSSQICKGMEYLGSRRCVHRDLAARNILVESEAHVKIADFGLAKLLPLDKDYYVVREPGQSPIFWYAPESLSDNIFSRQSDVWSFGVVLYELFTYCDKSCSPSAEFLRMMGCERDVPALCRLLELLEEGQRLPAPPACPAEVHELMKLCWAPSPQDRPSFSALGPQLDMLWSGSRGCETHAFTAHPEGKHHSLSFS", "experiment": "Inhibition of JAK3 (unknown origin) incubated for 40 mins in presence of ATP by Kinase-glo luminescence assay"}, "[3]": {"target": "T2, Aurora kinase B (Homo sapiens, UniProt Q96GD4)", "T2 sequence (Q96GD4 whole entry)": "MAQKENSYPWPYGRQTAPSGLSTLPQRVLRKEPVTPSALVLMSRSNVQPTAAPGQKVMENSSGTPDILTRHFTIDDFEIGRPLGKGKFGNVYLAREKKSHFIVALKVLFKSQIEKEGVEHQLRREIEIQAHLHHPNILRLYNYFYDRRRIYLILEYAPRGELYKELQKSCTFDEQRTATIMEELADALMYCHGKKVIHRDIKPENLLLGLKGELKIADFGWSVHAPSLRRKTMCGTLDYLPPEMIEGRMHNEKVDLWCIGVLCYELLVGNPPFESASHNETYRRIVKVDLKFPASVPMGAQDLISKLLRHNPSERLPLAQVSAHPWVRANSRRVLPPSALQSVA", "experiment": "Inhibition of Aurora B (unknown origin) incubated for 40 mins in presence of ATP by Kinase-glo luminescence assay", "how_it_was_run": "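Kinase reaction at 30 °C for 40 min in 40 mM Tris pH 7.4, 10 mM MgCl2, 0.1 mg/ml BSA, 1 mM DTT, 10 µM ATP, kinase plus substrate; compounds added from 10% DMSO dilutions (1% DMSO final). Remaining ATP measured by Kinase-Glo Plus luminescence; IC50 from nonlinear regression, normalized dose-response fit.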"}, "[4]": {"tested_on": "K562", "experiment": "Antiproliferative activity against human K562 cells assessed as reduction in cell growth measured after 72 hrs by CCK8 assay", "type": "functional, cell-based", "settings": "K562, 72 h"}, "[5]": {"experiment": "Cytotoxicity against HCoEpiC assessed as reduction in cell growth measured after 72 hrs by CCK8 assay", "settings": "Homo sapiens"}, "[6]": {"tested_on": "HUVEC", "experiment": "Cytotoxicity against HUVEC assessed as reduction in cell growth measured after 72 hrs by CCK8 assay", "type": "cell-based", "settings": "Homo sapiens"}, "[7]": {"target": "T2, Aurora kinase B", "experiment": "Inhibition of Aurora B phosphorylation in human K562 cells incubated for 48 hrs by Western blot analysis", "type": "cell-based", "settings": "dose 1-20 µM", "how_it_was_run": "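K562 or HCT116 cells treated 48 h at 1, 10 and 20 µM alongside untreated control; lysed in cold RIPA, protein by BCA, SDS-PAGE, nitrocellulose transfer, 5% milk block, primary antibody overnight at 4 °C, secondary 1 h; p-Aurora A, p-Aurora B, p-STAT3, p-STAT5 probed with GAPDH loading control.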"}, "[8]": {"tested_on": "K562", "experiment": "Cell cycle arrest in human K562 cells assessed as accumulation of diploid cells at S phase at 10 uM incubated for 48 hrs by propidium iodide staining based flow cytometric analysis (reference value: 35.94 %)", "type": "functional"}, "[9]": {"tested_on": "K562", "experiment": "Cell cycle arrest in human K562 cells assessed as accumulation at […] phase at 10 uM incubated for 48 hrs by propidium iodide staining based flow cytometric analysis (reference value: 1.90 %)", "type": "functional"}, "[10]": {"tested_on": "K562", "experiment": "Cell cycle arrest in human K562 cells assessed as accumulation of diploid cells at G2 phase at 20 uM incubated for 48 hrs by propidium iodide staining based flow cytometric analysis (reference value: 7.73 %)", "type": "functional"}, "[11]": {"tested_on": "K562", "experiment": "Cell cycle arrest in human K562 cells assessed as accumulation of diploid cells at S phase at 20 uM incubated for 48 hrs by propidium iodide staining based flow cytometric analysis (reference value: 35.94 %)", "type": "functional"}, "[12]": {"tested_on": "HCT-116", "experiment": "Cell cycle arrest in human HCT116 cells assessed as accumulation of diploid cells at G1 phase at 1 uM incubated for 48 hrs by propidium iodide staining based flow cytometric analysis (reference value: 77.62 %)", "type": "functional"}, "[13]": {"tested_on": "HCT-116", "experiment": "Cell cycle arrest in human HCT116 cells assessed as accumulation of diploid cells at S phase at 1 uM incubated for 48 hrs by propidium iodide staining based flow cytometric analysis (reference value: 11.92 %)", "type": "functional"}, "[14]": {"tested_on": "HCT-116", "experiment": "Cell cycle arrest in human HCT116 cells assessed as accumulation at […] phase at 1 uM incubated for 48 hrs by propidium iodide staining based flow cytometric analysis (reference value: 2.01 %)", "type": "functional"}, "[15]": {"species_on_record": "Homo sapiens", "experiment": "Selectivity for JAK3 (unknown origin) over Aurora B (unknown origin)"}, "[16]": {"tested_on": "HCT-116", "experiment": "Cell cycle arrest in human HCT116 cells assessed as accumulation of diploid cells at G2 phase at 10 uM incubated for 48 hrs by propidium iodide staining based flow cytometric analysis (reference value: 10.46 %)", "type": "functional"}, "[17]": {"tested_on": "HCT-116", "experiment": "Cell cycle arrest in human HCT116 cells assessed as accumulation at […] phase at 10 uM incubated for 48 hrs by propidium iodide staining based flow cytometric analysis (reference value: 2.01 %)", "type": "functional"}, "[18]": {"species_on_record": "Homo sapiens", "experiment": "Selectivity for JAK2 (unknown origin) over Aurora A (unknown origin)"}, "[19]": {"species_on_record": "Homo sapiens", "experiment": "Selectivity for JAK3 (unknown origin) over Aurora A (unknown origin)"}, "[20]": {"tested_on": "HCT-116", "experiment": "Cell cycle arrest in human HCT116 cells assessed as accumulation of diploid cells at G1 phase at 20 uM incubated for 48 hrs by propidium iodide staining based flow cytometric analysis (reference value: 77.62 %)", "type": "functional"}, "[21]": {"tested_on": "HCT-116", "experiment": "Cell cycle arrest in human HCT116 cells assessed as accumulation of diploid cells at G2 phase at 20 uM incubated for 48 hrs by propidium iodide staining based flow cytometric analysis (reference value: 10.46 %)", "type": "functional"}, "[22]": {"tested_on": "HCT-116", "experiment": "Cell cycle arrest in human HCT116 cells assessed as accumulation at […] phase at 20 uM incubated for 48 hrs by propidium iodide staining based flow cytometric analysis (reference value: 2.01 %)", "type": "functional"}}, "data": [{"compound": "O=C(Nc1c[nH]nc1-c1nc(-c2ccc(CN3CCOCC3)cc2)c[nH]1)c1cccc(Cl)c1", "values": [{"measurement": "IC50", "setting": "[1]", "result": 0.166, "unit": "µM"}, {"measurement": "IC50", "setting": "[2]", "result": 0.057, "unit": "µM"}, {"measurement": "IC50", "setting": "[3]", "result": 0.583, "unit": "µM"}, {"measurement": "IC50", "setting": "[4]", "result": 6.73, "unit": "µM"}, {"measurement": "IC50", "setting": "[5]", "result": 31.5, "unit": "µM"}, {"measurement": "IC50", "setting": "[6]", "result": 29, "unit": "µM"}, {"measurement": "inhibition", "setting": "[7]", "result": "Dose-dependent effect"}, {"measurement": "Activity", "setting": "[8]", "result": 35.86, "unit": "%"}, {"measurement": "Activity", "setting": "[9]", "result": 2.09, "unit": "%"}, {"measurement": "Activity", "setting": "[10]", "result": 19, "unit": "%"}, {"measurement": "Activity", "setting": "[11]", "result": 35.1, "unit": "%"}, {"measurement": "Activity", "setting": "[12]", "result": 72.2, "unit": "%"}, {"measurement": "Activity", "setting": "[13]", "result": 14.46, "unit": "%"}, {"measurement": "Activity", "setting": "[14]", "result": 2, "unit": "%"}, {"measurement": "Selectivity ratio", "setting": "[15]", "result": 20}, {"measurement": "Activity", "setting": "[16]", "result": 16.16, "unit": "%"}, {"measurement": "Activity", "setting": "[17]", "result": 2.01, "unit": "%"}, {"measurement": "Selectivity ratio", "setting": "[18]", "result": 20}, {"measurement": "Selectivity ratio", "setting": "[19]", "result": 20}, {"measurement": "Activity", "setting": "[20]", "result": 57.52, "unit": "%"}, {"measurement": "Activity", "setting": "[21]", "result": 24.55, "unit": "%"}, {"measurement": "Activity", "setting": "[22]", "result": 1.98, "unit": "%"}]}]}
